No end group written: not given here.

We go through six substances from article PMC4183631 (Journal of the American Chemical Society, 2014).

In data set [1] the test system is L. monocytogenes ATCC 19115. Briefly: Bacterial agglutination assay. The class given is cell-based, Listeria monocytogenes. The following applies: for peptide concentration at which the bacteria were agglutinated: 0–20 μM peptide, 50% MHB pH 7.4, 6 h, OD600. In a few lines:
(§1)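 Mid-log bacteria (LB for E. coli, BHI for Listeria), washed, held at OD600 0.25 in 50% MHB pH 7.4. Mixed 9:1 with 10× peptide (50, 100, 200 μM stocks) or water in a cuvette; OD600 read over time. At 6 h, for 20 μM samples, supernatant and agglutinate resuspended in fresh 50% MHB were serially diluted and plated (37 °C; LB agar 15 h, BHI agar 20 h). Three trials; mean ± SD.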

The nature of data set [2]: Sedimentation velocity analytical ultracentrifugation. Type of data set: physicochemical. The following applies: lowest possible rotor speed (3000 rpm); white coat on the AUC cell.
The test system of data set [3] is E. coli ATCC 25922. Nature of the data set: Antimicrobial activity assay. Type of data set: cell-based, Escherichia coli. Conditions: 20 μM peptide, AMA buffer (10 mM sodium phosphate, 1% TSB, pH 7.4), 1 h, 37 °C, colony counting; n = 3. An outline of the steps: (§2)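 Cells grown overnight in dextrose-free TSB (37 °C, 16 h), subcultured 1:100 to OD600 ~0.6, washed twice in AMA buffer, set to OD600 0.5, then diluted 1:250. 9 parts culture to 1 part 10× peptide (200 μM stock) or water control; 1 h, 37 °C, 150 rpm. Tenfold dilutions plated on TSB agar, 15 h, 37 °C; 30–200-colony plates counted. Three trials, ≥2 peptide preparations; mean and standard deviation.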

Another data set relates to bacteria. The following applies: cited from earlier work.
The test system of data set [4] is L. monocytogenes ATCC 19115. Nature of the data set: Antimicrobial activity assay. The following applies: 20 μM peptide, AMA buffer (10 mM sodium phosphate, 1% TSB, pH 7.4), 1 h, 37 °C, colony counting; n = 3. The class given is cell-based, Listeria monocytogenes. In a few lines: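 Strain grown overnight in BHI (37 °C, 16 h), subcultured 1:100 to OD600 ~0.6, washed twice in AMA buffer, set to OD600 0.5, then diluted 1:500. 9 parts culture to 1 part 10× peptide (200 μM stock) or water control; 1 h, 37 °C, 150 rpm. Tenfold dilutions plated on BHI agar, 20 h, 37 °C; 30–200-colony plates counted. Three trials, ≥2 peptide preparations; mean and standard deviation.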

Data set [5] has as its system S. Typhimurium ATCC 14028. Nature of the data set: Antimicrobial activity assay. Type of data set: cell-based, Salmonella enterica serovar Typhimurium. Conditions: 20 μM peptide, AMA buffer (10 mM sodium phosphate, 1% TSB, pH 7.4), 1 h, 37 °C, colony counting; n = 3. An outline of the steps:
as §2

Data set [6] has as its system E. coli ATCC 25922. Briefly: Bacterial agglutination assay. The following applies: for peptide concentration at which the bacteria were agglutinated: 0–20 μM peptide, 50% MHB pH 7.4, 6 h, OD600. Type of data set: cell-based, Escherichia coli. In a few lines: as §1
The next data set relates to S. aureus ATCC 25923. Briefly: Antimicrobial activity assay. Type of data set: cell-based, Staphylococcus aureus. The following applies: 20 μM peptide, AMA buffer (10 mM sodium phosphate, 1% TSB, pH 7.4), 1 h, 37 °C, colony counting; n = 3. In a few lines:
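Strain grown overnight in dextrose-free TSB (37 °C, 16 h), subcultured 1:100 to OD600 ~0.6, washed twice in AMA buffer, set to OD600 0.6, then diluted 1:100. 9 parts culture to 1 part 10× peptide (200 μM stock) or water control; 1 h, 37 °C, 150 rpm. Tenfold dilutions plated on TSB agar, 20 h, 37 °C; 30–200-colony plates counted. Three trials, ≥2 peptide preparations; mean and standard deviation.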

For data set [7], the target named is HD6 F29A mutant, oxidized form (human). Briefly: AUC.
Setting [8] is: 20 μM peptide, 6 h, bacterium not given.
Where [9] appears, read: 20 μM peptide, bacterial culture 10^8 CFU/mL in cuvette.
[10] abbreviates: 20 μM peptide, 6 h, mean ± SDM, n = 3.

Take “AFTCHCRR-SCYSTEYSYGTCTVMGINHRFCCL (bicyclic or more) [HD6, Human α-defensin 6]”: the “CFU/mL of the resuspension following agitation” value (in [1] (setting [8]); in the data set with E. coli ATCC 25922 [6] (setting [8])) was “comparable to that of the untreated control” each time. Moreover, the “log reduction in CFU/mL of the supernatant relative to the bacteria-only control” value (in [1] (setting [8]); in the data set with E. coli ATCC 25922 [6] (setting [8])) was “ca. 1.3 fold log” throughout. In addition, the “time for clumps to sediment to the bottom of the cuvette and clarify the medium” value (in data set [1] (setting [9]); in the data set on E. coli ATCC 25922 [6] (setting [9])) was approximately 2 h throughout. The “time to bacterial clumping observed by the eye after mixing” value (in data set [1] (setting [9]); with E. coli ATCC 25922 [6] (setting [9])) was not above 5 min each time. Moreover, in data set [2], the “time within which the peptide sedimented (rapid peptide aggregation)” value is reported as not above 15 min. The antibacterial activity entry (with E. coli ATCC 25922 [3]; in data set [4]; in [5]; in the data set with S. aureus ATCC 25923) was “neither HD6 nor the mutants exhibit significant antibacterial activity” throughout. The “antibacterial activity in vitro” value in the data set with bacteria is reported as “negligible antibacterial activity”.

For the substance “ATCYCRTGRCATRESLSGVCEISGRLYRLCCR (also: bicyclic or more (positions not given here)) [HD5, reference compound]”, the “antibacterial activity in vitro” value in the data set with bacteria is recorded as “broad-spectrum antibacterial activity”.

As to “H27W (AFTCHCRRSCYSTEYSYGTCTVMGINWRFCCL; disulfide (positions not given here); ends not checked; UniProt Q01524 69-100, looked up, variant H27W)”, the “peptide concentration at which the bacteria were agglutinated” value (shortened to “peptide concentration”) (in data set [1]; in the data set with E. coli ATCC 25922 [6]) was not below 10 µM each time.

“HD6 F29A mutant, oxidized form (peptide)” registered a stoichiometry N in [7] of 2.

Consider “I25T (AFTCHCRRSCYSTEYSYGTCTVMGTNHRFCCL; disulfide (positions not given here); ends not checked; UniProt Q01524 69-100, looked up, variant I25T)”, for which the “peptide concentration” value (in [1]; with E. coli ATCC 25922 [6]) was not below 10 µM in each case.

Turning to “V22T (AFTCHCRRSCYSTEYSYGTCTTMGINHRFCCL; disulfide (positions not given here); ends not checked; UniProt Q01524 69-100, looked up, variant V22T)”, the “peptide concentration” value (in data set [1]; in the data set on E. coli ATCC 25922 [6]) was not below 10 µM each time. Moreover, the “CFU/mL reduction of the supernatant, in words” value (in [1] (setting [10]); in the data set on E. coli ATCC 25922 [6] (setting [10])) was “smaller decrease in CFU/mL for the supernatant” throughout.
